Results from different studies.
Each line is one published result; the experiments were not run side by side.
Target: Angiopoietin-1 receptor (TEK, Homo sapiens, UniProt Q02763)

The remaining binding of `C=CC(=O)N1CCC(C(=O)NCC(=O)N2CCN(c3nc(-c4cnc(N)nc4C(F)F)nc(N4CCOCC4)n3)CC2)CC1` is reported as 97% (binding; competition with immobilised ligand; 1 µM).
`O=C(NCc1ncc(C(F)(F)F)cc1Cl)c1ccc2c(c1)C1(CCS(=O)(=O)CC1)[C@H](C1CC1)N2S(=O)(=O)c1ccc(F)cc1` gave a remaining binding of 100% (cell-free assay; competition with immobilised ligand; 1 µM).
`O=C(Nc1c[nH]nc1C(=O)NC1CCNCC1)c1cc(F)cc(F)c1` gave a remaining binding of 94% (binding; competition with immobilised ligand; 1 µM).
For `FC(F)(F)Oc1cccc(-c2cnc3ccc(-c4ccncc4)nn23)c1`, the remaining binding was 76% (cell-free assay; competition with immobilised ligand; 5 µM).
For `Cc1cnc(Nc2ccc(C(=O)N3CCC(N4CCCC4)CC3)cc2)nc1-c1cc2ccccc2s1`, the remaining binding was 11% (binding; competition with immobilised ligand; 1 µM).
With `COc1cnc(Nc2cccc(S(N)(=O)=O)c2)nc1N1CCN(c2ccccc2)C(=O)C1` the remaining binding was 100% (binding; competition with immobilised ligand; 1 µM).
`C[C@@H](c1ccc(-n2cnc3c(N)ncnc32)cc1)N1CCc2nn(C)c(Cc3ccccc3)c2C1=O` has a remaining binding of 81% (binding; competition with immobilised ligand; 0.1 µM).
With `C[C@@H]1CN(c2ccc3ncc(-c4ccc5[nH]nc(C6CC6)c5c4)n3n2)C[C@H](C)O1` the remaining binding was 100% (binding; competition with immobilised ligand; 0.5 µM).
For `c1cnn2ncc(-c3ccnc(N4CCC45COC5)n3)c2c1`, the remaining binding was 83% (binding; 1 µM).
The remaining binding of `CCCOc1ccc([C@@H]2[C@@H](C(=O)O)[C@H](c3ccc4c(c3)OCO4)CN2CC(=O)Nc2c(CC)cccc2CC)cc1` is reported as 86% (cell-free assay; competition with immobilised ligand; 1 µM).
With `N[C@H]1CCN(c2nccc(-c3cnn4ncccc34)n2)C1` the remaining binding was 84% (binding; 1 µM).
The remaining binding of `O=C1CCc2cc(Nc3cc(OC4CCOCC4)c([N+](=O)[O-])cc3Cl)ccc2N1` is reported as 76% (cell-free assay; competition with immobilised ligand; 1 µM).
The remaining binding of `O=C(c1ccc(Nc2nccc(-c3cc4ccccc4s3)n2)cc1)N1CCC(N2CCCC2)CC1` is reported as 31% (binding; competition with immobilised ligand; 1 µM).
`CN(CCCC(F)(F)F)c1nccc(-c2cnn3ncccc23)n1` gave a remaining binding of 100% (binding; 1 µM).
`C[C@H](NC(=O)c1cnc2n1[C@](C)(Cc1ccc(C#N)cc1)C(=O)N2c1cc(Cl)c(F)c(Cl)c1)C(=O)NC1(c2ccccn2)CC1` has a remaining binding of 91% (cell-free assay; competition with immobilised ligand; 1 µM).
`CN(c1nccc(-c2cnn3ncccc23)n1)C1CC1` gave a remaining binding of 100% (binding; 1 µM).
The remaining binding of `Cc1nc(N2CC[C@@H](O)C2)ncc1-c1cc(C(F)(F)F)cc2[nH]ncc12` is reported as 100% (cell-free assay; competition with immobilised ligand; 1 µM).
